# Laboratory results published in publication PMC10238757 (Pharmacology Research & Perspectives, 2023).
# Like-named read-outs stand apart in the source and are kept apart here. Marks after values point to notes of the source that are not given here.
# Columns and labels:
# [1] = Multiple ascending dose; assay type: in vivo, human; settings: for half-life / AUC(0-t) / Cmax / concentration at 24 h / Tmax / concentration at 168 h: human, plasma, oral; for Cmax: C max; for Cmax / concentration at 24 h / concentration at 168 h: ng/mL GM (%CVb); for concentration at 24 h / concentration at 168 h: C trough; for Tmax: t max, h median (range)
# Outline: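 Healthy participants, double-blind and placebo-controlled, cohorts of 10 randomized 7:3. Oral doses after a moderate-fat meal: 25–100 mg QD for 14 days (18 days at top dose), or 500 mg QW ×3. Trough taken pre-dose at end of interval (24 h QD, 168 h QW). Plasma followed to 360 h; LLOQ 10 ng/mL. Non-compartmental PK; accumulation ratios Day 14, 15 or 18 vs Day 1; geometric means with CVb.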
# [2] = system: healthy participants; settings: for Abdominal pain, n occurrences (% of cohort) / All-cause AEs Grade 2, n occurrences (% of cohort) / All-cause AEs Grade 3/4, n occurrences (% of cohort) / All-cause AEs, n occurrences (% of cohort) / Constipation, n occurrences (% of cohort) / Diarrhea, n occurrences (% of cohort) / Drug-related AEs Grade 2, n occurrences (% of cohort) / Drug-related AEs Grade 3/4, n occurrences (% of cohort) / Drug-related AEs, n occurrences (% of cohort) / Headache, n occurrences (% of cohort) / MDSD, n occurrences (% of cohort): N=6
smiles,measurement,setting,value
C=C(C)[C@@H]1CC[C@]2(NCCN3CCS(=O)(=O)CC3)CC[C@]3(C)[C@H](CC[C@@H]4[C@@]5(C)CC=C(C6=CC[C@@](COc7ncccc7C#N)(C(=O)O)CC6)C(C)(C)[C@@H]5CC[C@]43C)[C@@H]12 [GSK'937],Accumulation ratio of C trough GM (%CVb),"[1]; 25 mg QD, Day 14/Day 1",6.58 (31.4)
same,Accumulation ratio of C trough GM (%CVb),"[1]; 50 mg QD, Day 14/Day 1",5.25 (35.7)
same,Accumulation ratio of C trough GM (%CVb),"[1]; 100 mg QD, Day 18/Day 1",9.39 (72.5)
same,accumulation in exposure following repeat dosing,[1]; 500 mg QW (weekly),~ 1.7 fold
same,Accumulation ratio of AUC0-t GM (%CVb),"[1]; 500 mg QW, Day 15/Day 1",1.76 (27.0)
same,Accumulation ratio of C max GM (%CVb),"[1]; 500 mg QW, Day 15/Day 1",1.68 (26.9)
same,Accumulation ratio of C trough GM (%CVb),"[1]; 500 mg QW, Day 15/Day 1",1.82 (33.8)
same,time after final dose at which still detectable,[1]; all part 2 participants,360 h
same,half-life,[1],72.2 to 85.8 h
same,AUC(0-t),[1]; 25 mg,1890 ng·h/mL
same,half-life,[1]; 25 mg,85.8 h
same,Cmax,"[1]; 25 mg, 25 mg QD, Day 1",132 ng/mL
same,Cmax,"[1]; 25 mg, 25 mg QD, Day 14",766 ng/mL
same,concentration at 24 h,"[1]; 25 mg, 25 mg QD, Day 1, 24 h",89.3 ng/mL
same,concentration at 24 h,"[1]; 25 mg, 25 mg QD, Day 14, 24 h",588 ng/mL
same,Tmax,"[1]; 25 mg, 25 mg QD, Day 1",9 h
same,Tmax,"[1]; 25 mg, 25 mg QD, Day 14",6.95 h
same,AUC(0-t),[1]; 50 mg,3560 ng·h/mL
same,half-life,[1]; 50 mg,72.2 h
same,Cmax,"[1]; 50 mg, 50 mg QD, Day 1",232 ng/mL
same,Cmax,"[1]; 50 mg, 50 mg QD, Day 14",1150 ng/mL
same,concentration at 24 h,"[1]; 50 mg, 50 mg QD, Day 1, 24 h",189 ng/mL
same,concentration at 24 h,"[1]; 50 mg, 50 mg QD, Day 14, 24 h",990 ng/mL
same,Tmax,"[1]; 50 mg, 50 mg QD, Day 1",8 h
same,Tmax,"[1]; 50 mg, 50 mg QD, Day 14",7.03 h
same,AUC(0-t),[1]; 100 mg,5890 ng·h/mL
same,half-life,[1]; 100 mg,78.5 h
same,Cmax,"[1]; 100 mg, 100 mg QD, Day 1",375 ng/mL
same,Cmax,"[1]; 100 mg, 100 mg QD, Day 14",2680 ng/mL
same,Cmax,"[1]; 100 mg, 100 mg QD, Day 18",2750 ng/mL
same,concentration at 24 h,"[1]; 100 mg, 100 mg QD, Day 1, 24 h",272 ng/mL
same,concentration at 24 h,"[1]; 100 mg, 100 mg QD, Day 14, 24 h",2420 ng/mL
same,concentration at 24 h,"[1]; 100 mg, 100 mg QD, Day 18, 24 h",2460 ng/mL
same,Tmax,"[1]; 100 mg, 100 mg QD, Day 1",9 h
same,Tmax,"[1]; 100 mg, 100 mg QD, Day 14",7.49 h
same,Tmax,"[1]; 100 mg, 100 mg QD, Day 18",9.01 h
same,half-life,[1]; 500 mg,74.5 h
same,Cmax,"[1]; 500 mg, 500 mg QW, Day 1",1110 ng/mL
same,Cmax,"[1]; 500 mg, 500 mg QW, Day 8",2320 ng/mL
same,Cmax,"[1]; 500 mg, 500 mg QW, Day 15",1860 ng/mL
same,concentration at 168 h,"[1]; 500 mg, 500 mg QW, Day 1, 168 h",251 ng/mL
same,concentration at 168 h,"[1]; 500 mg, 500 mg QW, Day 8, 168 h",498 ng/mL
same,concentration at 168 h,"[1]; 500 mg, 500 mg QW, Day 15, 168 h",455 ng/mL
same,Tmax,"[1]; 500 mg, 500 mg QW, Day 1",9.88 h
same,Tmax,"[1]; 500 mg, 500 mg QW, Day 8",10 h
same,Tmax,"[1]; 500 mg, 500 mg QW, Day 15",10 h
same,deaths or SAEs,[2]; SAD,No deaths or SAEs occurred
same,"Abdominal pain, n occurrences (% of cohort)",[2]; SAD 10 mg,1 (17)
same,"All-cause AEs Grade 2, n occurrences (% of cohort)",[2]; SAD 10 mg,0
same,"All-cause AEs Grade 3/4, n occurrences (% of cohort)",[2]; SAD 10 mg,0
same,"All-cause AEs, n occurrences (% of cohort)",[2]; SAD 10 mg,3 (17)
same,"Constipation, n occurrences (% of cohort)",[2]; SAD 10 mg,0
same,"Diarrhea, n occurrences (% of cohort)",[2]; SAD 10 mg,0
same,"Drug-related AEs Grade 2, n occurrences (% of cohort)",[2]; SAD 10 mg,0
same,"Drug-related AEs Grade 3/4, n occurrences (% of cohort)",[2]; SAD 10 mg,0
same,"Drug-related AEs, n occurrences (% of cohort)",[2]; SAD 10 mg,3 (17)
same,"Headache, n occurrences (% of cohort)",[2]; SAD 10 mg,1 (17)
same,"MDSD, n occurrences (% of cohort)",[2]; SAD 10 mg,0
same,"Abdominal pain, n occurrences (% of cohort)",[2]; SAD 30 mg,0
same,"All-cause AEs Grade 2, n occurrences (% of cohort)",[2]; SAD 30 mg,1 (17)
same,"All-cause AEs Grade 3/4, n occurrences (% of cohort)",[2]; SAD 30 mg,0
same,"All-cause AEs, n occurrences (% of cohort)",[2]; SAD 30 mg,5 (50)
same,"Constipation, n occurrences (% of cohort)",[2]; SAD 30 mg,2 (33)
same,"Diarrhea, n occurrences (% of cohort)",[2]; SAD 30 mg,0
same,"Drug-related AEs Grade 2, n occurrences (% of cohort)",[2]; SAD 30 mg,1 (17)
same,"Drug-related AEs Grade 3/4, n occurrences (% of cohort)",[2]; SAD 30 mg,0
same,"Drug-related AEs, n occurrences (% of cohort)",[2]; SAD 30 mg,1 (17)
same,"Headache, n occurrences (% of cohort)",[2]; SAD 30 mg,0
same,"MDSD, n occurrences (% of cohort)",[2]; SAD 30 mg,1 (17)
same,"Abdominal pain, n occurrences (% of cohort)",[2]; SAD 80 mg,0
same,"All-cause AEs Grade 2, n occurrences (% of cohort)",[2]; SAD 80 mg,0
same,"All-cause AEs Grade 3/4, n occurrences (% of cohort)",[2]; SAD 80 mg,0
same,"All-cause AEs, n occurrences (% of cohort)",[2]; SAD 80 mg,4 (50) ^f
same,"Constipation, n occurrences (% of cohort)",[2]; SAD 80 mg,0
same,"Diarrhea, n occurrences (% of cohort)",[2]; SAD 80 mg,0
same,"Drug-related AEs Grade 2, n occurrences (% of cohort)",[2]; SAD 80 mg,0
same,"Drug-related AEs Grade 3/4, n occurrences (% of cohort)",[2]; SAD 80 mg,0
same,"Drug-related AEs, n occurrences (% of cohort)",[2]; SAD 80 mg,1 (17)
